Laboratory results published in ChEMBL document CHEMBL3046951, “Volatile constituents from the leaves of Callicarpa japonica Thunb. and their antibacterial activities” (2004).

Experiments:
Format in all cases: functional
[1] = system: Escherichia coli; experiment: Antimicrobial activity against Escherichia coli O157:H7 ATCC 43894 assessed as growth inhibition rate at 21.52 mg/l after 72 hr by spectrophotometry; conditions: O157:H7 ATCC 43894, 72 h, read-out: GI
[2] = system: Bacillus cereus; experiment: Antimicrobial activity against Bacillus cereus ATCC 11778 assessed as growth inhibition rate at 215.04 mg/l after 72 hr by spectrophotometry; conditions: ATCC 11778, 72 h, read-out: GI
In short: (§1)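 Pure volatile compounds (purity >95%; one at 90%) were tested against B. cereus ATCC 11778. The strain was grown at 30 °C in nutrient broth for 24 h, then subcultured for 18 h. Optical density was read in a Bioscreen C every 24 h for 72 h, with 10% Tween 80 as the control.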

[3] = system: Staphylococcus aureus; experiment: Antimicrobial activity against Staphylococcus aureus ATCC 25923 assessed as growth inhibition rate at 107.52 mg/l after 72 hr by spectrophotometry; conditions: ATCC 25923, 72 h, read-out: GI
[4] = system: Bacillus cereus; experiment: Antimicrobial activity against Bacillus cereus ATCC 11778 assessed as growth inhibition rate at 21.52 mg/l after 72 hr by spectrophotometry; conditions: ATCC 11778, 72 h, read-out: GI; in short: as §1
[5] = system: Listeria monocytogenes; experiment: Antimicrobial activity against Listeria monocytogenes ATCC 19111 assessed as growth inhibition rate at 247 mg/l after 72 hr by spectrophotometry; conditions: ATCC 19111, 72 h, read-out: GI
In short: (§2)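 L. monocytogenes was grown at 30 °C in tryptic soy broth, subcultured for 18 h, and exposed to pure volatile compounds (>95% purity). Growth was followed by Bioscreen C optical density every 24 h for 72 h against a 10% Tween 80 control.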

[6] = system: Listeria monocytogenes; experiment: Antimicrobial activity against Listeria monocytogenes ATCC 19111 assessed as growth inhibition rate at 61.12 mg/l after 72 hr by spectrophotometry; conditions: ATCC 19111, 72 h, read-out: GI; in short: as §2
[7] = system: Salmonella typhimurium; experiment: Antimicrobial activity against Salmonella enterica subsp. enterica serovar Typhimurium ATCC 14028 assessed as growth inhibition rate at 21.52 mg/l after 72 hr by spectrophotometry; conditions: ATCC 14028, 72 h, read-out: GI
In short: (§3)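 Salmonella Typhimurium ATCC 14028 grown in nutrient broth at 30 °C, precultured 24 h, then subcultured 1:100 for 18 h before testing. Single volatile compounds (>95% pure) were added. OD was read every 24 h over 72 h in a Bioscreen C, with 10% Tween 80 as the comparison control.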

[8] = system: Listeria monocytogenes; experiment: Antimicrobial activity against Listeria monocytogenes ATCC 19111 assessed as growth inhibition rate at 107.52 mg/l after 72 hr by spectrophotometry; conditions: ATCC 19111, 72 h, read-out: GI; in short: as §2
[9] = system: Staphylococcus aureus; experiment: Antimicrobial activity against Staphylococcus aureus ATCC 25923 assessed as growth inhibition rate at 247 mg/l after 72 hr by spectrophotometry; conditions: ATCC 25923, 72 h, read-out: GI
[10] = system: Escherichia coli; experiment: Antimicrobial activity against Escherichia coli O157:H7 ATCC 43894 assessed as growth inhibition rate at 43 mg/l after 72 hr by spectrophotometry; conditions: O157:H7 ATCC 43894, 72 h, read-out: GI
[11] = system: Vibrio parahaemolyticus; experiment: Antimicrobial activity against Vibrio parahaemolyticus ATCC 33844 assessed as growth inhibition rate at 6.12 mg/l after 72 hr by spectrophotometry; conditions: ATCC 33844, 72 h, read-out: GI
[12] = system: Escherichia coli; experiment: Antimicrobial activity against Escherichia coli O157:H7 ATCC 43894 assessed as growth inhibition rate at 215.04 mg/l after 72 hr by spectrophotometry; conditions: O157:H7 ATCC 43894, 72 h, read-out: GI
[13] = system: Escherichia coli; experiment: Antimicrobial activity against Escherichia coli O157:H7 ATCC 43894 assessed as growth inhibition rate at 61.12 mg/l after 72 hr by spectrophotometry; conditions: O157:H7 ATCC 43894, 72 h, read-out: GI
In short: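 Authentic volatiles (>95% purity; 2,4-heptadienal 90%) tested against 18 h subcultures. Growth media: E. coli O157:H7 and S. aureus in tryptic soy broth at 37 °C; L. monocytogenes in tryptic soy broth at 30 °C; V. parahaemolyticus in tryptic soy broth + 3% NaCl at 37 °C; S. typhimurium in nutrient broth at 30 °C. Bioscreen C OD every 24 h for 72 h versus 10% Tween 80 control.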

[14] = system: Salmonella typhimurium; experiment: Antimicrobial activity against Salmonella enterica subsp. enterica serovar Typhimurium ATCC 14028 assessed as growth inhibition rate at 43 mg/l after 72 hr by spectrophotometry; conditions: ATCC 14028, 72 h, read-out: GI; in short: as §3
[15] = system: Staphylococcus aureus; experiment: Antimicrobial activity against Staphylococcus aureus ATCC 25923 assessed as growth inhibition rate at 21.52 mg/l after 72 hr by spectrophotometry; conditions: ATCC 25923, 72 h, read-out: GI
[16] = system: Bacillus cereus; experiment: Antimicrobial activity against Bacillus cereus ATCC 11778 assessed as growth inhibition rate at 61.12 mg/l after 72 hr by spectrophotometry; conditions: ATCC 11778, 72 h, read-out: GI; in short: as §1
[17] = system: Listeria monocytogenes; experiment: Antimicrobial activity against Listeria monocytogenes ATCC 19111 assessed as growth inhibition rate at 21.52 mg/l after 72 hr by spectrophotometry; conditions: ATCC 19111, 72 h, read-out: GI; in short: as §2
[18] = system: Salmonella typhimurium; experiment: Antimicrobial activity against Salmonella enterica subsp. enterica serovar Typhimurium ATCC 14028 assessed as growth inhibition rate at 247 mg/l after 72 hr by spectrophotometry; conditions: ATCC 14028, 72 h, read-out: GI; in short: as §3
[19] = system: Listeria monocytogenes; experiment: Antimicrobial activity against Listeria monocytogenes ATCC 19111 assessed as growth inhibition rate at 6.12 mg/l after 72 hr by spectrophotometry; conditions: ATCC 19111, 72 h, read-out: GI; in short: as §2
[20] = system: Salmonella typhimurium; experiment: Antimicrobial activity against Salmonella enterica subsp. enterica serovar Typhimurium ATCC 14028 assessed as growth inhibition rate at 61.12 mg/l after 72 hr by spectrophotometry; conditions: ATCC 14028, 72 h, read-out: GI
[21] = system: Salmonella typhimurium; experiment: Antimicrobial activity against Salmonella enterica subsp. enterica serovar Typhimurium ATCC 14028 assessed as growth inhibition rate at 107.52 mg/l after 72 hr by spectrophotometry; conditions: ATCC 14028, 72 h, read-out: GI; in short: as §3
[22] = system: Salmonella typhimurium; experiment: Antimicrobial activity against Salmonella enterica subsp. enterica serovar Typhimurium ATCC 14028 assessed as growth inhibition rate at 6.12 mg/l after 72 hr by spectrophotometry; conditions: ATCC 14028, 72 h, read-out: GI
[23] = system: Listeria monocytogenes; experiment: Antimicrobial activity against Listeria monocytogenes ATCC 19111 assessed as growth inhibition rate at 215.04 mg/l after 72 hr by spectrophotometry; conditions: ATCC 19111, 72 h, read-out: GI; in short: as §2
[24] = system: Vibrio parahaemolyticus; experiment: Antimicrobial activity against Vibrio parahaemolyticus ATCC 33844 assessed as growth inhibition rate at 107.52 mg/l after 72 hr by spectrophotometry; conditions: ATCC 33844, 72 h, read-out: GI
[25] = system: Bacillus cereus; experiment: Antimicrobial activity against Bacillus cereus ATCC 11778 assessed as growth inhibition rate at 107.52 mg/l after 72 hr by spectrophotometry; conditions: ATCC 11778, 72 h, read-out: GI; in short: as §1
[26] = system: Escherichia coli; experiment: Antimicrobial activity against Escherichia coli O157:H7 ATCC 43894 assessed as growth inhibition rate at 247 mg/l after 72 hr by spectrophotometry; conditions: O157:H7 ATCC 43894, 72 h, read-out: GI
[27] = system: Staphylococcus aureus; experiment: Antimicrobial activity against Staphylococcus aureus ATCC 25923 assessed as growth inhibition rate at 6.12 mg/l after 72 hr by spectrophotometry; conditions: ATCC 25923, 72 h, read-out: GI
[28] = system: Vibrio parahaemolyticus; experiment: Antimicrobial activity against Vibrio parahaemolyticus ATCC 33844 assessed as growth inhibition rate at 61.12 mg/l after 72 hr by spectrophotometry; conditions: ATCC 33844, 72 h, read-out: GI
[29] = system: Bacillus cereus; experiment: Antimicrobial activity against Bacillus cereus ATCC 11778 assessed as growth inhibition rate at 43 mg/l after 72 hr by spectrophotometry; conditions: ATCC 11778, 72 h, read-out: GI; in short: as §1
[30] = system: Vibrio parahaemolyticus; experiment: Antimicrobial activity against Vibrio parahaemolyticus ATCC 33844 assessed as growth inhibition rate at 43 mg/l after 72 hr by spectrophotometry; conditions: ATCC 33844, 72 h, read-out: GI
[31] = system: Staphylococcus aureus; experiment: Antimicrobial activity against Staphylococcus aureus ATCC 25923 assessed as growth inhibition rate at 43 mg/l after 72 hr by spectrophotometry; conditions: ATCC 25923, 72 h, read-out: GI

CCC/C=C/C=O
inhibition of growth at 21.52 µg/mL [1]: 8.2% | inhibition of growth at 215.04 µg/mL [2]: 100% | inhibition of growth at 107.52 µg/mL [3]: 96.7% | inhibition of growth at 21.52 µg/mL [4]: 91.3% | inhibition of growth at 247 µg/mL [5]: 99.7% | inhibition of growth at 61.12 µg/mL [6]: 81.2% | inhibition of growth at 21.52 µg/mL [7]: 63% | inhibition of growth at 107.52 µg/mL [8]: 99.4% | inhibition of growth at 247 µg/mL [9]: 100% | inhibition of growth at 43 µg/mL [10]: 25.5% | inhibition of growth at 6.12 µg/mL [11]: 84.7% | inhibition of growth at 215.04 µg/mL [12]: 97.3% | inhibition of growth at 61.12 µg/mL [13]: 47.5% | inhibition of growth at 43 µg/mL [14]: 83.4% | inhibition of growth at 21.52 µg/mL [15]: 28.7% | inhibition of growth at 61.12 µg/mL [16]: 98.7% | inhibition of growth at 21.52 µg/mL [17]: 32% | inhibition of growth at 247 µg/mL [18]: 98.7% | inhibition of growth at 6.12 µg/mL [19]: 31% | inhibition of growth at 61.12 µg/mL [20]: 98.5% | inhibition of growth at 107.52 µg/mL [21]: 98.9% | inhibition of growth at 6.12 µg/mL [22]: 47.1% | inhibition of growth at 215.04 µg/mL [23]: 99.8% | inhibition of growth at 107.52 µg/mL [24]: 99.8% | inhibition of growth at 107.52 µg/mL [25]: 100% | inhibition of growth at 247 µg/mL [26]: 99.9% | inhibition of growth at 6.12 µg/mL [27]: 29.2% | inhibition of growth at 61.12 µg/mL [28]: 99.8% | inhibition of growth at 43 µg/mL [29]: 91.8% | inhibition of growth at 43 µg/mL [30]: 100% | inhibition of growth at 43 µg/mL [31]: 44.3%
